ChEMBL document CHEMBL4813992, “Ring closure strategy leads to potent RIPK3 inhibitors” (Eur J Med Chem, 2021)
pEC50, pIC50, pKd: −log10 of the molar value. Activity calls are given as the source filed them. No cut-off for these calls is given here.

Key:
Activin receptor type-1B = Activin receptor type-1B (Homo sapiens, UniProt P36896); assay: Inhibition of human ALK4 using ATP as substrate incubated for 120 mins by ADP-glo based luminescence assay
CYP2C19 = CYP2C19 (Homo sapiens, UniProt P33261); assay: Inhibition of CYP2C19 (unknown origin) at 10 uM incubated for 20 mins by LC-MS/MS analysis; assay type: ADME
[1] = target: Receptor-interacting serine/threonine-protein kinase 1 (Homo sapiens) (UniProt Q13546); assay: Inhibition of human RIPK1 using ATP and substrate at 10 uM incubated for 120 mins by ADP-glo based luminescence assay
Mus musculus [2] = assay: Anti-necroptosis activity against TNFalpha-induced C57BL/6J mouse systemic inflammatory response syndrome model assessed as reduction in lethal shock at 5 mg/kg, ip measured after 15 mins; assay type: functional, organism-based
In short: (§1)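 C57BL/6 mice were given vehicle (sterile PBS with 40% PEG400) or compound at 5 mg/kg i.p. about 15 min before i.v. mouse TNFa ([…]). Body temperature and survival were monitored. Temperature changes are shown as means ± SEM per group.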

[3] = Metabolic stability in human liver microsomes assessed as intrinsic clearance by LC-MS/MS analysis; assay type: ADME, Microsome
CDK4/Cyclin D3 = CDK4/Cyclin D3 (Homo sapiens, UniProt P11802); assay: Inhibition of CDK4/Cyclin D3 (unknown origin) using FAM-labeled peptide as substrate preincubated for 10 mins followed by substrate addition measured after 60 mins in presence of ATP by caliper mobility shift assay; assay type: protein-complex assay
[4] = target: Mixed lineage kinase domain-like protein (Homo sapiens) (UniProt Q8NB16); assay: Inhibition of MLKL (unknown origin) polymerization
[5] = Protein binding in human plasma by LC-MS/MS analysis; assay type: ADME, cell-free; details: read-out: PPB (converted)
MEF = assay: Anti-necroptotic activity in mouse MEF cells assessed as inhibition of TNFalpha/Smac mimetic/Z-VAD-fmk (TSZ)-induced necroptosis by measuring increase in cell viability by celltiter-glo luminescent cell viability assay
CYP3A4 [6] = target: T1, CYP3A4 (Homo sapiens, UniProt P08684); assay: Inhibition of CYP3A4 (unknown origin) at 10 uM using testosterone as substrate incubated for 20 mins by LC-MS/MS analysis; assay type: ADME; details: probe testosterone
HT-29 [7] = assay: Anti-necroptotic activity in human HT-29 cells assessed as inhibition of TNFalpha/Z-VAD-fmk (TSZ)-induced necroptosis by measuring increase in cell viability by celltiter-glo luminescent cell viability assay; assay type: functional, cell-based
In short: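 HT-29 cells or MEFs were pretreated with compound or DMSO for 1 h, then stimulated with TNF (20 ng/mL), Smac mimetic (100 nM) and z-VAD. Viability was read as ATP level by CellTiter-Glo (24 h per methods; 40 h per legends). EC50 is the geometric mean of at least two runs ± SEM.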

[8] = Efflux ratio of apparent permeability across basolateral to apical side over apical to basolateral side in human Caco-2 cells; assay type: ADME, cell-based
[9] = target: Platelet-derived growth factor receptor alpha (Homo sapiens, UniProt P16234); assay: Inhibition of PDGFRA (unknown origin) using FAM-labeled peptide as substrate preincubated for 10 mins followed by substrate addition measured after 60 mins in presence of ATP by caliper mobility shift assay
[10] = Metabolic stability in mouse liver microsomes assessed as intrinsic clearance by LC-MS/MS analysis; assay type: ADME, Microsome
[11] = target: Epidermal growth factor receptor (Homo sapiens, UniProt P00533); assay: Inhibition of EGFR (unknown origin) using FAM-labeled peptide as substrate preincubated for 10 mins followed by substrate addition measured after 60 mins in presence of ATP by caliper mobility shift assay
[12] = Protein binding in rat plasma by LC-MS/MS analysis; assay type: ADME, cell-free; details: read-out: PPB (converted)
CYP1A2 = CYP1A2 (Homo sapiens, UniProt P05177); assay: Inhibition of CYP1A2 (unknown origin) at 10 uM incubated for 20 mins by LC-MS/MS analysis; assay type: ADME
CYP2C9 = CYP2C9 (Homo sapiens, UniProt P11712); assay: Inhibition of CYP2C9 (unknown origin) at 10 uM incubated for 20 mins by LC-MS/MS analysis; assay type: ADME
[13] = target: Receptor-interacting serine/threonine-protein kinase 3 (Homo sapiens, UniProt Q9Y572); assay: Binding affinity to human wild type RIPK3 (M1/Q307) expressed in bacterial expression system by Kinomescan method
In short: (§2)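 KINOMEscan competition binding assay. Kinases were expressed as tags on T7 phage grown in E. coli BL21, or produced in HEK-293 cells and DNA-tagged. Kinase, ligand-loaded streptavidin beads and compound were combined in binding buffer (20% SeaBlock, 0.17x PBS, 0.05% Tween 20, 6 mM DTT) for 1 h at room temperature with shaking. Bound kinase was read by qPCR.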

[14] = Metabolic stability in mouse liver microsomes assessed as half life by LC-MS/MS analysis; assay type: ADME, Microsome
[15] = target: Serine/threonine-protein kinase mTOR (Homo sapiens, UniProt P42345); assay: Inhibition of mTOR (unknown origin) using ATP as substrate after 60 mins by Lance ultra assay
[16] = Apparent permeability of the compound across basolateral to apical side in human Caco-2 cells; assay type: ADME, cell-based; details: read-out: permeability
[17] = Apparent permeability of the compound across apical to basolateral side in human Caco-2 cells; assay type: ADME, cell-based; details: read-out: permeability
[18] = Protein binding in mouse plasma by LC-MS/MS analysis; assay type: ADME, cell-free; details: read-out: PPB (converted)
[19] = target: Voltage-gated inwardly rectifying potassium channel KCNH2 (Homo sapiens, UniProt Q12809); assay: Inhibition of human ERG expressed in CHO-K1 cells by QPatch - automated patch-clamp technology; assay type: cell-based
[20] = target: Receptor-interacting serine/threonine-protein kinase 1 (Homo sapiens, UniProt Q13546); assay: Binding affinity to human wild type RIPK1 (M1/K305) expressed in bacterial expression system by Kinomescan method
In short: as §2

CYP2D6 = CYP2D6 (Homo sapiens, UniProt P10635); assay: Inhibition of CYP2D6 (unknown origin) at 10 uM incubated for 20 mins by LC-MS/MS analysis; assay type: ADME
Mus musculus [21] = assay: Antiinflammatory activity in TNFalpha-induced C57BL/6J mouse systemic inflammatory response syndrome model assessed as reduction in IL-6 production in serum at 5 mg/kg, ip measured 4 hrs after TNFalpha stimulation by ELISA; assay type: functional, organism-based
In short: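 C57BL/6 mice were dosed i.p. at 5 mg/kg in PBS/40% PEG400 about 15 min before i.v. mouse TNFa ([…]). Mice were killed 4 h after TNFa and serum IL-6 was measured by ELISA.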

[22] = target: Phosphatidylinositol 4,5-bisphosphate 3-kinase catalytic subunit alpha isoform (Homo sapiens, UniProt P42336); assay: Inhibition of human PI3Kalpha using ATP as substrate at 25 uM incubated for 60 mins by ADP-glo based luminescence assay
[23] = Metabolic stability in human liver microsomes assessed as half life by LC-MS/MS analysis; assay type: ADME, Microsome
Mus musculus [24] = assay: Anti-necroptosis activity against TNFalpha-induced C57BL/6J mouse systemic inflammatory response syndrome model assessed as reduction in hypothermia at 5 mg/kg, ip measured after 15 mins; assay type: functional, organism-based
In short: as §1

CYP3A4 [25] = target: T1, CYP3A4; assay: Inhibition of CYP3A4 (unknown origin) at 10 uM using midazolam as substrate incubated for 20 mins by LC-MS/MS analysis; assay type: ADME; details: probe midazolam
[26] = target: Serine/threonine-protein kinase B-raf (Homo sapiens, UniProt P15056); assay: Inhibition of BRAF (unknown origin) in presence of ATP by Lanthascreen TR-FRET assay
[27] = target: Receptor-interacting serine/threonine-protein kinase 2 (Homo sapiens) (UniProt O43353); assay: Inhibition of RIPK2 (unknown origin) at 10 uM
HT-29 [28] = assay: Cytotoxicity against human HT-29 cells assessed as cell death at 20 uM by celltiter-glo luminescent cell viability assay; assay type: cell-based; details: ht-29, 20 µM
In short: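 HT-29 cells were given a compound concentration gradient without TSZ stimulation. Viability was read as ATP level by luminescence. Cell death above 30% at 20 µM was scored as significant toxicity.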

T1 sequence (P08684 whole entry): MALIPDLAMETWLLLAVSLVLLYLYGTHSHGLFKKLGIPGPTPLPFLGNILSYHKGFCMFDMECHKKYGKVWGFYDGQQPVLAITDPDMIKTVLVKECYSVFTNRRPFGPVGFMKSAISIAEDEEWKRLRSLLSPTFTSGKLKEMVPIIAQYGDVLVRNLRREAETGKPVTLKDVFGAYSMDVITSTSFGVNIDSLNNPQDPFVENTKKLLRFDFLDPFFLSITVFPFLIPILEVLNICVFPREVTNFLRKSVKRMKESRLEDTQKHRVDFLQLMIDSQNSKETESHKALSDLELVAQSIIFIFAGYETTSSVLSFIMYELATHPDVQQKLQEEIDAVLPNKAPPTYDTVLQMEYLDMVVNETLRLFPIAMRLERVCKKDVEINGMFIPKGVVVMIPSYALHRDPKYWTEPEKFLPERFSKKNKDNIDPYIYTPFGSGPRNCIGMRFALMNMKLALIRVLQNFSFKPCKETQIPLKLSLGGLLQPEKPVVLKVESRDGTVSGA
Sequence of Receptor-interacting serine/threonine-protein kinase 2 (Homo sapiens) (O43353 whole entry): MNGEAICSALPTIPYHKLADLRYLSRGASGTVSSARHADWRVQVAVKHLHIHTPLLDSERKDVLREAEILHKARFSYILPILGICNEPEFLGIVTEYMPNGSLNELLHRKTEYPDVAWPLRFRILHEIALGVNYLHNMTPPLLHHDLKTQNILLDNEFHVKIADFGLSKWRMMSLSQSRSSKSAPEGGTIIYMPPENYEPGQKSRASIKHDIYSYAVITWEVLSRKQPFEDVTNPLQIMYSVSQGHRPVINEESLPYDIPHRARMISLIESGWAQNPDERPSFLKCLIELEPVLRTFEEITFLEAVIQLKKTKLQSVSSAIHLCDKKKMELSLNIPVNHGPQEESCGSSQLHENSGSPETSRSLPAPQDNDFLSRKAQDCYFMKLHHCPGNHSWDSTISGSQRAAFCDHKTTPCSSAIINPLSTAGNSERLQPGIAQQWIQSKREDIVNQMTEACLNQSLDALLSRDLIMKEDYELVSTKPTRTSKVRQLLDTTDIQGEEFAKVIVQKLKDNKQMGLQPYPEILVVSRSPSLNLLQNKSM
Sequence of Activin receptor type-1B (P36896 whole entry): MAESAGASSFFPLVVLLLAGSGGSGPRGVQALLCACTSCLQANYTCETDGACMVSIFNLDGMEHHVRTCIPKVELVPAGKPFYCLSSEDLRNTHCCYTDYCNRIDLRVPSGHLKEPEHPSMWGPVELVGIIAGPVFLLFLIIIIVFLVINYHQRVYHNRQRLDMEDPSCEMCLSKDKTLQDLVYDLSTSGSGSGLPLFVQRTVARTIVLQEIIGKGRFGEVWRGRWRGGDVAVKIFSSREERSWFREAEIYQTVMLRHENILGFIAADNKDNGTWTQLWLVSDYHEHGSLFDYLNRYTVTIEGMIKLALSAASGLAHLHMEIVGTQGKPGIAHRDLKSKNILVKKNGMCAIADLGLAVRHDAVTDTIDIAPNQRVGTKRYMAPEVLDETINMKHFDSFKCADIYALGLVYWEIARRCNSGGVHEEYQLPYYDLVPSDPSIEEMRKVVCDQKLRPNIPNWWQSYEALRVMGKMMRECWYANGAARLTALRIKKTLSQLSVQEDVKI
Sequence of Voltage-gated inwardly rectifying potassium channel KCNH2 (Q12809 whole entry): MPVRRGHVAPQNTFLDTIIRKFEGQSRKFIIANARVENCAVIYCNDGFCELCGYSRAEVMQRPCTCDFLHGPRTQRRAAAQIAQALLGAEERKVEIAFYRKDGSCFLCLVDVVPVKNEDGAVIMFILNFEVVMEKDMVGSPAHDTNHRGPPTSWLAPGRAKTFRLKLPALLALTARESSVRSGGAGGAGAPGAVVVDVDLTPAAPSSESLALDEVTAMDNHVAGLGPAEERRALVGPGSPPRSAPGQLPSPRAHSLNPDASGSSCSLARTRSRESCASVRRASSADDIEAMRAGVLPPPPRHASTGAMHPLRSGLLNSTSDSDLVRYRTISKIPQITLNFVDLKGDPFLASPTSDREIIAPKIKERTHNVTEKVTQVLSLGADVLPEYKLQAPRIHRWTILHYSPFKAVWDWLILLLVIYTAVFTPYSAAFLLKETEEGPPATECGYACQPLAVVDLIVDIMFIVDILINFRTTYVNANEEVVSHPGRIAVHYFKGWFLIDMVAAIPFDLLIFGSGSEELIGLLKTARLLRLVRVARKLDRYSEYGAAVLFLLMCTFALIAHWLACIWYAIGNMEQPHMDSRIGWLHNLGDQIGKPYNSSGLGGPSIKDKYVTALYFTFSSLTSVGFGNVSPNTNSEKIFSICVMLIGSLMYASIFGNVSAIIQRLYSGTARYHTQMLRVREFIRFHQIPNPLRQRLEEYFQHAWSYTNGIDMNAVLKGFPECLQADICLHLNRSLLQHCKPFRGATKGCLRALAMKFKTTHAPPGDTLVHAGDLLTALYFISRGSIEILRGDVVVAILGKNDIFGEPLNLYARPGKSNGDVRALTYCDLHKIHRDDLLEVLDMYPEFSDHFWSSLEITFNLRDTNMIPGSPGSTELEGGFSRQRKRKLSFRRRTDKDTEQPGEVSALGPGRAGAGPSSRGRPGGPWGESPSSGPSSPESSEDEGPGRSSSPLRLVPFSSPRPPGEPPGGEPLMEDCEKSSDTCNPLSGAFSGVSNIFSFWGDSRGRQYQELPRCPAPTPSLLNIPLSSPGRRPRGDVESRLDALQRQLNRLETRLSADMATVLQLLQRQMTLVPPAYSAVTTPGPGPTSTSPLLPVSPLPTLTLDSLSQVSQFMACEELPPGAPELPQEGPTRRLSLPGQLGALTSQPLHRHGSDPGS
Sequence of CYP1A2 (P05177 whole entry): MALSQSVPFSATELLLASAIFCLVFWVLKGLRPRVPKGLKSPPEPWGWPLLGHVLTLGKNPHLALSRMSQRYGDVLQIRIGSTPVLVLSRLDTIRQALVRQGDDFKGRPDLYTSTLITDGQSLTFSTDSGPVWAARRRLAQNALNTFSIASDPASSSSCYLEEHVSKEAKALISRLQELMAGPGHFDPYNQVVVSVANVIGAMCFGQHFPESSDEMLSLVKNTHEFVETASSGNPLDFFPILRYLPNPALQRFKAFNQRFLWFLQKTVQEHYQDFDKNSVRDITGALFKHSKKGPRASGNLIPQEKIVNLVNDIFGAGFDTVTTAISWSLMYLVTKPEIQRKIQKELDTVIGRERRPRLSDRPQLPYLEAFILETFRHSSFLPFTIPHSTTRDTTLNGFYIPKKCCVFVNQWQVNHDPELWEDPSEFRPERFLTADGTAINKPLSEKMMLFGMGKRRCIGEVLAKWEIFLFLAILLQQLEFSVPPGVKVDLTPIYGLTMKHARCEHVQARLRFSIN
Sequence of Epidermal growth factor receptor (P00533 whole entry): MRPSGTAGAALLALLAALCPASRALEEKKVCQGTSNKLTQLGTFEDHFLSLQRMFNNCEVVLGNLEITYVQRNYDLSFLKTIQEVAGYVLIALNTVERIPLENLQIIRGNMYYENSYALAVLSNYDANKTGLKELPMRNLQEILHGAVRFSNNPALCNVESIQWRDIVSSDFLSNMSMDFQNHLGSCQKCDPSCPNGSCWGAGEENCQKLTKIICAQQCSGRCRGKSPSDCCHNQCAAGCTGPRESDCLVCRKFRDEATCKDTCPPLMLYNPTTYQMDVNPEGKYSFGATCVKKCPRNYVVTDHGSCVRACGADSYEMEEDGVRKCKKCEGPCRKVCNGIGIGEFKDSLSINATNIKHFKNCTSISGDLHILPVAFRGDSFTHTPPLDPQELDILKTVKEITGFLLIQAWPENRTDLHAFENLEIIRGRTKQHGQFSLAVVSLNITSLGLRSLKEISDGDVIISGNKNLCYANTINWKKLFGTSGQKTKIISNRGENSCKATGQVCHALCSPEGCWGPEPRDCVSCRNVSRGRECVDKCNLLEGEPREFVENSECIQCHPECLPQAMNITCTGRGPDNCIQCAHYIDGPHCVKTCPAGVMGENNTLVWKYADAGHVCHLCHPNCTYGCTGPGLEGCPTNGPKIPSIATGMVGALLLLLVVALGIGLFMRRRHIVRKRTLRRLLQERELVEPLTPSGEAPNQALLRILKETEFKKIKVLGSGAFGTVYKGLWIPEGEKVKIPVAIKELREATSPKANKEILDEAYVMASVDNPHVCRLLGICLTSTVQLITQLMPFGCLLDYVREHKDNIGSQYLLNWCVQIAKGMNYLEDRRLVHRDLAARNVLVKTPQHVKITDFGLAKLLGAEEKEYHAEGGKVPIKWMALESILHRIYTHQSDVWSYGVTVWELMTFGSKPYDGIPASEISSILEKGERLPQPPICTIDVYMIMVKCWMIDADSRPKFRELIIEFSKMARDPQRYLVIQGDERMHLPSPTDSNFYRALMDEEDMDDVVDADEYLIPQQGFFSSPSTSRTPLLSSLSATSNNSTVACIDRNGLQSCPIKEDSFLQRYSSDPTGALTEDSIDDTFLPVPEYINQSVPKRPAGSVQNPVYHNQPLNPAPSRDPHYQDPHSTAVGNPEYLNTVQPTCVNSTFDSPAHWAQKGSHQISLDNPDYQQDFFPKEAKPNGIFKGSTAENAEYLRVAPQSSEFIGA
Sequence of Mixed lineage kinase domain-like protein (Homo sapiens) (Q8NB16 whole entry, the tested form may be a part): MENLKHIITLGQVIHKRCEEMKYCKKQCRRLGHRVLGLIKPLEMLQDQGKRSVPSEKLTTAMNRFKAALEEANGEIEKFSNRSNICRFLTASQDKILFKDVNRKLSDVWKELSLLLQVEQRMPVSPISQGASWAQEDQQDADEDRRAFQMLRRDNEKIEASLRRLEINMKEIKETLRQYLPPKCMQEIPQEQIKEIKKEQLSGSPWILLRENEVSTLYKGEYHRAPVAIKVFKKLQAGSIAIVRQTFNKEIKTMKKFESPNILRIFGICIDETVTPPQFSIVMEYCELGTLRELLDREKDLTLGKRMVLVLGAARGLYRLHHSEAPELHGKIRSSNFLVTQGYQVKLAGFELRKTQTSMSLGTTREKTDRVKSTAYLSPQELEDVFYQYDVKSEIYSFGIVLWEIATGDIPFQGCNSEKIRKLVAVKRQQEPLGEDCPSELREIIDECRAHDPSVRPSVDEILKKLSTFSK

## O=S1(=O)CC2(OCCO2)c2cc3nccc(Nc4ccc5scnc5c4)c3cc21
Activin receptor type-1B
  pIC50: 5.43
CYP2C19
  inhibition at 20 min, 10 µM: 19.9%
[1]
  inhibition: inactive
Mus musculus [2]
  Activity: Active
[3]
  CLH: 60.5 mL/min/kg
CDK4/Cyclin D3
  pIC50: < 5.00
[4]
  inhibition: inactive
[5]
  fraction unbound: 0.029
MEF
  pEC50: 6.27
CYP3A4 [6]
  inhibition at 20 min, 10 µM: 9.6%
HT-29 [7]
  pEC50: 6.38
[8]
  efflux ratio: 0.72
[9]
  pIC50: 6.82
[10]
  CLH: 269 mL/min/kg
[11]
  pIC50: < 5.00
[12]
  fraction unbound: 0.013
CYP1A2
  inhibition at 20 min, 10 µM: 37%
CYP2C9
  inhibition at 20 min, 10 µM: -6.33%
[13]
  pKd: 8.14
[14]
  half-life: 20.3 min
[15]
  pIC50: < 5.00
[16]
  Papp B→A: 25.3 ×10⁻⁶ cm/s
[17]
  Papp A→B: 35.2 ×10⁻⁶ cm/s
[18]
  fraction unbound: 0.027
[19]
  pIC50: < 4.52
[20]
  pKd: 5.23
CYP2D6
  inhibition at 20 min, 10 µM: -5.26%
Mus musculus [21]
  Activity: Active
[22]
  pIC50: 5.11
[23]
  half-life: 28.8 min
Mus musculus [24]
  Activity: Active
CYP3A4 [25]
  inhibition at 20 min, 10 µM: -13.7%
[26]
  pIC50: 5.87
[27]
  inhibition: Active

## O=C1CS(=O)(=O)c2cc3c(Nc4ccc5scnc5c4)ccnc3cc21
HT-29 [7]
  pEC50: 5.42

## Cc1n[nH]c(Nc2ccnc3cc4c(cc23)S(=O)(=O)C(C)(C)C4=O)c1C
HT-29 [7]
  pEC50: < 4.70

## CC1(C)C(=O)c2cc3nccc(Nc4cc(O)c(F)cc4F)c3cc2S1(=O)=O
HT-29 [7]
  pEC50: 5.99
HT-29 [28]
  Activity: > 30%

## CC1COC2(CS(=O)(=O)c3cc4c(Nc5ccc6scnc6c5)ccnc4cc32)O1 (stereo not drawn)
HT-29 [7]
  pEC50: 5.97

## CC(C)S(=O)(=O)c1ccc2nccc(Nc3ccc4scnc4c3)c2c1
MEF
  pEC50: 5.60
HT-29 [7]
  pEC50: 5.82
[27]
  inhibition: Active

## CCC1(C)C(=O)c2cc3nccc(Nc4ccc5scnc5c4)c3cc2S1(=O)=O (stereo not drawn)
HT-29 [7]
  pEC50: < 4.70

## O=C(O)c1ccc(-c2nc(-c3ccc4c(c3)OCO4)c(-c3ccccn3)[nH]2)cc1
Activin receptor type-1B
  pIC50: 6.80

## CC1(C)C(O)(C2CC2)c2cc3nccc(Nc4ccc5scnc5c4)c3cc2S1(=O)=O (stereo not drawn)
HT-29 [7]
  pEC50: < 4.70

## O=S1(=O)CCc2cc3nccc(Nc4ccc5scnc5c4)c3cc21
HT-29 [7]
  pEC50: 5.64

## CC1(O)c2cc3nccc(Nc4ccc5scnc5c4)c3cc2S(=O)(=O)C1(C)C (stereo not drawn)
HT-29 [7]
  pEC50: < 4.70

## O=S1(=O)CC2(CCCO2)c2cc3nccc(Nc4ccc5scnc5c4)c3cc21 (stereo not drawn)
HT-29 [7]
  pEC50: 5.40

## CC1(CC2CC2)C(=O)c2cc3nccc(Nc4ccc5scnc5c4)c3cc2S1(=O)=O (stereo not drawn)
HT-29 [7]
  pEC50: < 4.70

## CC1(C)C(O)c2cc3nccc(Nc4ccc5scnc5c4)c3cc2S1(=O)=O (stereo not drawn)
HT-29 [7]
  pEC50: 5.66

## CC1(C)C(=O)c2cc3nccc(Nc4ccc5scnc5c4)c3cc2S1(=O)=O
HT-29 [7]
  pEC50: 5.65

## Cc1ccc(O)cc1Nc1ccnc2cc3c(cc12)S(=O)(=O)C(C)(C)C3=O
HT-29 [7]
  pEC50: 6.37
HT-29 [28]
  Activity: > 30%

## C=C1c2cc3nccc(Nc4ccc5scnc5c4)c3cc2S(=O)(=O)C1(C)C
HT-29 [7]
  pEC50: 5.99

## CC1(C)C(=O)c2cc3nccc(Nc4cc(O)ccc4F)c3cc2S1(=O)=O
HT-29 [7]
  pEC50: 6.48
HT-29 [28]
  Activity: > 30%

## CC1(C)C(=O)c2cc3nccc(Nc4n[nH]c5ccc(F)cc45)c3cc2S1(=O)=O
HT-29 [7]
  pEC50: < 4.70

## O=S1(=O)CC2(COC2)c2cc3nccc(Nc4ccc5scnc5c4)c3cc21
HT-29 [7]
  pEC50: < 4.70
